# Rows were chosen to be rich in hits. Some 4.5% of all compounds tested hit in one or more screens of this group.
# OX1R antag-1 – antagonists of human orexin 1 receptor (OX1R); O43613; OX1R-expressing cells, FRET antagonist read-out; inhibition, % at 6.6 µM; actives 1.8% (n = 330,000); in the data active = inhibition mostly above about 38%, no sharp cut-off; inactive = mostly below about 40%
# GPR7 antag – antagonists of human GPR7 (neuropeptides B/W receptor 1). GPR7-expressing cells, fluorescence antagonist assay. inhibition, % at 4.4 µM. actives 1.1% (n = 290,000). AID 1861; in the data active = inhibition above about 16%, passing the limit was not always enough;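 also: cells stimulated with the agonist NPW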
# Target sequence (P48145 whole entry, looked up): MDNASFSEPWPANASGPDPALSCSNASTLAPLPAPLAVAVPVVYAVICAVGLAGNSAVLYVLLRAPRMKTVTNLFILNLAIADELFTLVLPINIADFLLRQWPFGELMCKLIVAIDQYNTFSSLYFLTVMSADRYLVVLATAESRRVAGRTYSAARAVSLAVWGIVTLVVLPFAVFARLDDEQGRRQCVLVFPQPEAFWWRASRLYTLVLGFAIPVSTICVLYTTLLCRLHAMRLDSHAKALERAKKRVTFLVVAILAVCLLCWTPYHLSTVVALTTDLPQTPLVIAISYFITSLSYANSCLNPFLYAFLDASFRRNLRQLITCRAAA
# TAAR1 agonist – human TAAR1 agonism; Q96RJ0; CHO RD-HGA16 TAAR1, Fluo-8 calcium fluorescence; vehicle wells 0%, saturating PEA agonist 100%; activation, % at 3 µM; actives 0.99% (n = 360,000); AID 624467;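 active = activation above the mean activation of all test compounds in the run plus 3 SD, cut at about 38% in these data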
#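 System: CHO-derived RD-HGA16 cells with stable Gα16 and human TAAR1. Times: 17-24 h plating, Fluo-8 75 min 37 °C, 30 min RT. Measured by: calcium-sensitive Fluo-8 signal, excitation 470-495, emission 515-575 nm. Read-out basis: % activation relative to PEA EC100 response. Control set: DMSO and PEA EC100. Repeats: no replicates (n 1).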
# CHO parental Ca – counter-screen for OX1R antagonists: effect in parental CHO cells. parental CHO-K1, ATP-induced calcium, Fluo-8 fluorescence. inhibition, % at 5.6 µM. actives 0.63% (n = 330,000). AID 463079;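 active = inhibition above that plate's mean sample inhibition plus 3 SD, cut at about 26% in these data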
#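 Assay system: parental CHO cells; Read-out basis: percent inhibition of ATP-evoked calcium rise, normalized to controls; Benchmarks: ATP and no-ATP DMSO wells; Compound dosing: single nominal dose of 5.6 µM per compound; Signal: Fluo-8 calcium dye fluorescence; Also added: ATP as calcium-mobilizing challenge; Repeats: singlicate.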
# OX1R antag-2 – antagonists of human orexin 1 receptor; AID 434989; CHO/OX1R cells, Fluo-8 calcium fluorescence, orexin A; inhibition, % at 5 µM; actives 0.43% (n = 330,000);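 active = inhibition above its plate's threshold, mean inhibition of all tested compounds on the plate plus 3 SD, cut at about 37% in these data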
# TAAR1 antag – antagonists of human TAAR1; CHO RD-HGA16 TAAR1, Fluo-8 calcium fluorescence, antagonist; inhibition, % at 3 µM; actives 1.5% (n = 360,000);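 active = inhibition above a per-plate cutoff, the mean inhibition of test compounds on that plate plus 3 SD, cut at about 49% in these data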
#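 Test system: CHO RD-HGA16 cells bearing hTAAR1 | Reagent: β-PEA, EC80 | Compound dosing: 3 µM, single point | Schedule: Dye loading 75 min at 37 °C, then 30 min room temperature | Signal: Calcium fluorescence with Fluo-8 | Evaluation: Percent inhibition of PEA-evoked calcium signal, max/basal emission ratio | Control set: DMSO-only wells and EC80 β-PEA-stimulated wells | Repeats: Singlicate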
# TAAR1 nonsel count – nonselective antagonism, TAAR1 counter-screen | AID 651780 | actives 77% (n = 2,400) | shares compounds with TAAR1 antag | counterscreen cell line, calcium fluorescence, antagonist mode | inhibition, % at 3 µM; in the data active = inhibition above about 22%;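 also: CHO-Ga16 host cells stimulated with ATP at an EC80 level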
# TAAR1 antag conf – human TAAR1 antagonism, confirmed | TAAR1-expressing cells, fluorescence antagonist read-out | actives 40% (n = 2,400) | shares compounds with TAAR1 antag | inhibition, % at 3 µM; in the data active = inhibition above about 49%;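 also: CHO-Ga16 host cells challenged with agonist PEA near its EC80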
# Ga16 ag counter – nonselective Ga16 agonism, counter-screen. shares compounds with TAAR1 antag. Ga16-expressing cells, calcium fluorescence, agonist counterscreen. activation, % at 3 µM. actives 18% (n = 2,400). AID 651953; in the data active = activation above about 12%
# TAAR1 ag counter – counter-screen for human TAAR1 antagonists: TAAR1 agonists | shares compounds with TAAR1 antag | hTAAR1 cell line, fluorescence activation, agonist mode | activation, % at 3 µM | actives 2% (n = 2,400) | AID 651955; in the data active = activation above about 37%;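 also: CHO cells stably expressing TAAR1 with calcium dye readout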
# A number is an active result; . = inactive; / = not tested or not shown.
SMILES,OX1R antag-1,GPR7 antag,TAAR1 agonist,CHO parental Ca,OX1R antag-2,TAAR1 antag,TAAR1 nonsel count,TAAR1 antag conf,Ga16 ag counter,TAAR1 ag counter
CSc1cccc(NC(=O)N2CCc3ccc(NC(=O)c4ccccn4)cc3C2)c1,.,.,.,.,.,62,40,.,.,.
Nc1ccc2c(c1)C(O)c1cccc(C(=O)O)c1-2 (stereo not drawn),/,/,.,/,/,.,/,/,/,/
Cc1cc(C)cc(NC(=O)CN2C(=O)NC(C)(c3ccccc3)C2=O)c1 (stereo not drawn),.,.,.,.,.,.,/,/,/,/
CN1CCCCC(NC(=O)C23CC4CC(CC(C4)C2)C3)C1=O (stereo not drawn),/,/,.,/,/,.,/,/,/,/
O=S(=O)(c1cccs1)N1CCCc2nc(-c3ccc(F)cc3)ccc21,/,/,.,/,/,53.3,33.2,.,.,.
Cc1cccc(NC(=O)c2cccc(N3C(=O)C4C5C=CC(C6CC56)C4C3=O)c2)c1 (stereo not drawn),.,.,.,.,.,58.4,34.8,.,.,.
N#CC1=C(N)NC(SCC(=O)c2ccccc2)=C(C#N)C12CCCC2,.,.,.,.,.,56,34,.,13,.
COc1ccccc1-c1nnc(C2CCN(S(=O)(=O)c3cccc([N+](=O)[O-])c3)CC2)o1,.,.,.,.,.,.,/,/,/,/
Oc1c(Br)cc(Br)cc1C=NCc1ccc(F)cc1,.,.,.,.,.,52.0,27.2,.,.,.
O=C(COc1ccccc1)Nc1cccc(-c2nc3cc4ccccc4cc3[nH]2)c1,.,.,.,.,.,69,38,59,.,.
COc1ccc(-c2c(C(=O)c3ccc(Br)cc3)[nH]c(N)c2C(=O)c2ccccc2)cc1OC,/,/,.,/,/,60,.,.,.,.
COC(=O)C1=C(C)N(C)C(=NCc2cccc(C(F)(F)F)c2)NC1c1cccc(Cl)c1 (stereo not drawn),/,/,.,/,/,.,/,/,/,/
Cn1nnnc1SCCNCc1ccccc1F,.,.,.,.,.,.,/,/,/,/
Nc1ccc(C#Cc2ccc3oc4ccccc4c(=O)c3c2)cc1,.,/,.,.,.,68.1,.,.,.,.
Cc1noc(C)c1C(=O)Nc1nc(-c2ccc([N+](=O)[O-])cc2)cs1,.,.,.,.,.,57.2,36.9,.,.,.
Cc1nn(-c2ccccc2)c(N2CCCC2)c1/C=N/NC(=O)c1cc2ccccc2cc1O,.,.,.,.,.,50.9,44.0,49.8,11.9,.
Cc1noc(C)c1CSc1nc2ccccc2c(=O)n1-c1ccccc1,.,.,.,.,.,.,/,/,/,/
COc1cc(-c2csc(N3CCOCC3)n2)cc(OC)c1OC,.,.,.,.,.,.,/,/,/,/
O=C(Nc1ccc2c(c1)CCCN2C(=O)c1ccccc1)c1ccccc1Br,.,.,.,.,.,66.1,30.9,.,.,.
COc1ccc(C(=O)COC(=O)C(CCSC)NC(=O)COc2ccccc2)cc1 (stereo not drawn),.,/,.,.,.,.,/,/,/,/
Nc1ccc(C(=O)N/N=C\c2ccc(OC(=O)c3ccccc3Cl)cc2)cc1,.,.,.,.,.,68,29,59,.,.
COc1ccc(CCNC(=O)CCS(=O)(=O)Cc2ccccc2C)cc1OC,.,.,.,.,.,.,/,/,/,/

# Source: PubChem BioAssay (The Scripps Research Institute Molecular Screening Center)
